Source: PubChem (several laboratories)
Most compounds without a hit are left out; they make up all but 5.4% or so of the library.
CSC inhib = blocks cancer stem cells; cancer stem cell-like cells viability, luminescence; inhibition, % at 7.5 µM; 1.1% of 300,000 active; in the data active means inhibition above about 75%; tested in HMLE shEcad cells
T cruzi inh = T. cruzi replication inhibition | AID 1885 | inhibition, % (concentration not given with the values) | 1.4% of 300,000 active | T. cruzi beta-gal in NIH3T3, luminescence, 90 h;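 active means mean inhibition across valid replicates above about 55%, limit read from the data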;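 further: signal also drops with host cell toxicity which is not excluded here; higher percent means less beta-gal luminescence so fewer parasites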
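System – NIH/3T3 host cells with β-galactosidase reporter T. cruzi · Doses – single 50 nL compound addition per well in DMSO · Reagent – 5000 T. cruzi trypomastigotes/well · Medium – Low-serum DMEM with 2% FBS · Timing – ≥90 h infection period, 3 h prior cell attachment · Evaluation – parasite load inhibition, % · Technique – GalScreen luminescence, 60 min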
Mdm2 MdmX PPI = inhibitors of human Mdm2/MdmX interaction | O15151+Q00987 | 3% of 330,000 active | inhibition, % at 8 µM | SaOS-2 split-luciferase Mdm2/MdmX complementation, luminescence;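 active means inhibition of at least 50% at 8 µM in the primary screen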
SKKanGAS inh = SKKanGAS growth inhibition; S. pyogenes SKKanGAS, kanamycin growth, BacTiter-Glo, 6 h; inhibition, % at 7.5 µM; 1.3% of 300,000 active;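 active means mean replicate score, as percent of positive control median, at least 50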;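 further: strain carries kanamycin resistance gene driven by streptokinase promoter and grows in 40 µg/ml kanamycin; loss of luminescence reflects streptokinase promoter inhibition or plain growth inhibition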
aSyn 5UTR inh = 5' untranslated region of α-synuclein, MLPCN primary screen; alpha-synuclein 5'UTR reporter, inhibitor activity; inhibition, % (tested at 7.5 µM); 0.82% of 300,000 active; in the data active means inhibition above about 60%;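 further: H4 neuroglioblastoma cells stably carrying SNCA 5'UTR luciferase fusion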
Of the large screens only hits and unclear results are named; the others gave an inactive call; ! = repeats disagree.

Cc1cccc(CC(=O)N2CCN(C(=O)c3ccco3)CC2)c1	none
CC(C)(C)OC(=O)C[C@H]1C/C=C\C[C@@H](CC(=O)N[C@H](CO)Cc2ccccc2)C(=O)NC[C@H](c2ccccc2)OC1=O	none (no result: T cruzi inh, SKKanGAS inh, aSyn 5UTR inh)
CCc1nnc(NS(=O)(=O)c2ccc(N3C(=O)C4CC=C(Cl)CC4C3=O)cc2)s1 (centres undefined)	none
CC(C)(C)C(=O)N1CCc2cc(-c3csc(N)n3)ccc21	aSyn 5UTR inh 66
COc1ccc(C2=NCC(CSc3nnc(-c4ccc5c(c4)OCO5)o3)S2)cc1 (centres undefined)	T cruzi inh 57
COc1cc(/C=N/Nc2nc(N3CCCCC3)nc(N3CCCCC3)n2)ccc1OC(=O)c1ccco1	none
COc1ccc(NC(=O)C(=O)NNC(=O)C(C)Oc2ccc(Cl)cc2Cl)cc1 (centres undefined)	SKKanGAS inh 71 (no result: CSC inhib)
CCN(CC)CCN(C(=O)c1ccc(S(=O)(=O)N2CCCCC2)cc1)c1nc2cc3c(cc2s1)OCO3	T cruzi inh 63
CCc1cccc2c(C(=O)COC(=O)/C=C/c3ccc(O)c(OC)c3)c[nH]c12	SKKanGAS inh 51
COC(=O)c1cn(-c2ccccc2)nc1-c1ccncc1	none (no result: CSC inhib)
CC(C)N1CCc2c(sc(NC(=O)c3cc4cc([N+](=O)[O-])ccc4s3)c2C(N)=O)C1	none (no result: CSC inhib)
CN(c1ccccc1)S(=O)(=O)c1ccc(C(=O)Nc2nnc(-c3ccc(F)cc3)o2)cc1	SKKanGAS inh 103
Cc1nnc(NC(=O)c2oc3ccccc3c2C)s1	none
CCOC(=O)c1c(-c2ccc(OC)cc2)csc1/N=C/C1=C(O)CCCC1=O	SKKanGAS inh 57.3 (no result: aSyn 5UTR inh)
O=C1CN2CCC1C/C2=C\c1ccnc2c(Cl)cccc12 (centres undefined)	none
Clc1cccc(Cl)c1CNCCCSc1ncccn1	none
CCN1CCN(Cc2nc3c(c(=O)[nH]c(=O)n3C)n2Cc2ccccc2Cl)CC1	none
CCOC(=O)c1c(NC(=O)c2ccccc2)sc2c1CCc1ccccc1-2	none
Cc1nc2scc(C)n2c(=O)c1S(=O)(=O)NCC1CCN(Cc2ccc(F)cc2)CC1	none
COCCCNC(=O)c1c(N)n(/N=C/c2cccs2)c2nc3ccccc3nc12	none
Cc1ccc(NC(=O)CN2C(=O)S/C(=C\c3ccc(-c4cccc(C(=O)O)c4C)o3)C2=O)cc1	SKKanGAS inh 53
C[C@@H](NC(=O)c1[nH]cnc1C(=O)Nc1ccon1)c1ccccc1	none (no result: T cruzi inh, SKKanGAS inh, aSyn 5UTR inh)
O=C(Nc1ccccc1)C1=C[C@@H](c2ccc(C(F)(F)F)cc2)C[C@@H](OCc2ccc(CO)cc2)O1	CSC inhib 79
O=C(Nc1cccc(S(=O)(=O)N2CCOCC2)c1)C1COc2ccccc2O1 (centres undefined)	none (no result: CSC inhib, T cruzi inh, SKKanGAS inh, aSyn 5UTR inh)
COc1ccc(C(=O)Nc2cc3c(cc2N2CCCCC2)n(C)c(=O)n3C)cc1OC	none
O=C(Nc1ncc(Cc2cccc(C(F)(F)F)c2)s1)c1ccc(-c2cccc([N+](=O)[O-])c2)o1	T cruzi inh 62
CCC(SC1=N/C(=C/c2ccccc2OC)C(=O)N1c1ccccc1)C(=O)Nc1cc(C)on1 (centres undefined)	none
O=C(NC(N1CCOCC1)C(Cl)(Cl)Cl)c1cc([N+](=O)[O-])cc([N+](=O)[O-])c1 (centres undefined)	T cruzi inh 94
Cc1cc(-c2n[nH]c(=S)n2Cc2ccco2)nn1C	none
S=C(Nc1ccccc1Cl)NC1CC2CCCC(C1)N2C1CC1 (centres undefined)	none (no result: CSC inhib)
O=C(Nc1ccccc1-c1nc2ccccc2[nH]1)c1sc2ccccc2c1Cl	T cruzi inh 60, SKKanGAS inh 64
O=C(C1CCCN(Cc2ccccc2)C1)N1CCCCC1 (centres undefined)	none
Cc1ccc(C(=O)NCCc2cccs2)cc1	aSyn 5UTR inh 73
COc1ccc(CN(CCC#N)CCC2(c3ccccc3)CC(C)N(C)CC2C)cc1OC (centres undefined)	none
COc1ccc(COC(=O)c2cccc(S(=O)(=O)N3CCN(C(C)=O)CC3)c2)cc1	none
O=C(NCC(c1cccnc1)N1CCOCC1)NC1CCCCC1 (centres undefined)	none
Cc1ccc(C(=O)C(NC(=O)c2ccco2)Nc2sc3c(c2C(N)=O)CCCC3)cc1 (centres undefined)	none
COC(=O)c1[nH]c2ccc(C)cc2c1NC(=O)CN1CCCc2ccccc21	T cruzi inh 85
Cc1cc(O)c(NC(=O)c2cc([N+](=O)[O-])ccc2Cl)cc1C	none
Cc1ccc(N2C(=O)C3CC(c4ccccc4)=C4C5C=CC(C6C(=O)N(c7ccc(C)cc7)C(=O)C56)C4C3C2=O)cc1 (centres undefined)	SKKanGAS inh 65
CCc1nnc(NC(=O)c2ccc(S(=O)(=O)N(C)Cc3ccccc3)cc2)o1	SKKanGAS inh inconclusive, aSyn 5UTR inh 63
CC(=O)N1CCn2c3c(c4cc(C)ccc42)CCCC31 (centres undefined)	none
O=C(C1=C[C@H](c2csc3ccccc23)C[C@H](OCc2ccc(CO)cc2)O1)N1CCN(Cc2ccccc2)CC1	none
O=C(c1ccc2c3n(nc2c1)-c1ccccc1CO3)N1CCOCC1	CSC inhib 98
COc1ccc(C(C)=O)cc1COc1cc(C)c(Cl)c(C)c1	SKKanGAS inh 50
O=C(C1CCCN(Cc2ccc(Cl)cc2)C1)N1CCCCC1 (centres undefined)	T cruzi inh 57
NCCNc1ccc(C(=O)N2c3ccccc3Sc3ccccc32)cc1[N+](=O)[O-]	CSC inhib 92
CNc1nc(SC)nc2ccccc12	none
CC(C)c1ccc(CNCCCSc2ncccn2)cc1	T cruzi inh 71
CC(C)CCN1CCN(C2CCN(c3ccc4c(c3)OCO4)CC2)CC1CCO (centres undefined)	T cruzi inh 66
CCn1nc(C)c(CN2CCCC(CO)(Cc3cccc(Cl)c3)C2)c1C (centres undefined)	T cruzi inh 55
CC1CC1C(=O)OCC(=O)Nc1ccc(S(=O)(=O)N2CCOCC2)cc1 (centres undefined)	none (no result: T cruzi inh, SKKanGAS inh, aSyn 5UTR inh)
O=C(CCN1C(=O)/C(=C\c2ccccc2)SC1=S)Nc1ccc(C(=O)O)cc1	none
CC(=O)c1ccc(N2CCN(C(=O)c3cc(-c4cccnc4)nc4ccc(Br)cc34)CC2)cc1	T cruzi inh 59
C/C(=N\NC(=O)c1ccccc1N)c1ccc(NC(=O)Cc2ccccc2)cc1	SKKanGAS inh 67
O=C(COc1ccccc1)Nc1nnc(S(=O)(=O)N2CCCCCC2)s1	none
CN1CCN(c2nc(-c3ccc(Cl)cc3)nc3ccccc23)CC1	none (no result: CSC inhib)
CSc1cccc(NC(=O)C(C)NS(=O)(=O)c2ccc(F)cc2)c1 (centres undefined)	none (no result: T cruzi inh, aSyn 5UTR inh)
O=C(Cc1ccc(Cl)cc1)Nc1ncc([N+](=O)[O-])s1	T cruzi inh 94 (no result: CSC inhib, Mdm2 MdmX PPI)
Cn1nnnc1SCC(=O)Nc1nc(-c2ccccc2)c(-c2ccccc2)o1	SKKanGAS inh 59
CCN(C(=O)CSc1nc2cc(S(=O)(=O)N(CC)CC)ccc2n1CC)C1CCS(=O)(=O)C1 (centres undefined)	none (no result: SKKanGAS inh)
c1ccc(-c2csc3ncnc(N4CCc5ccccc5C4)c23)cc1	SKKanGAS inh 89 (no result: Mdm2 MdmX PPI)
